Test [1] is described as follows: Cytotoxicity against human GM00637 cells after 24 hrs by MTT assay. Type of test: cell-based. To be noted: GM00637, 24 h. In a few lines:
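Cells seeded at 10,000 per well and left 48 h to adhere, then exposed to test solutions in DMSO (2.5% final) for 24 h at 37 °C under humidified 5% CO₂. MTT read-out at 550 nm with 690 nm reference. Viability is expressed as percent of DMSO-only control. IC50 is the concentration reducing mean viability to 50% of control, estimated by nonlinear regression of dose-response curves.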

For the next test, the system named is PD20i. Description: Cytotoxicity against FANCD2-deficient human PD20i cells at 0.001 uM after 24 hrs by MTT assay. Type of test: functional, cell-based. Summed up: (§1)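 PD20i and PD20:RV human fibroblasts grown in alpha-MEM with 15% uninactivated FBS, penicillin–streptomycin, 2 mM L-glutamine, 37 °C, 5% CO₂. Cells seeded at 10,000/well, both lines in parallel on the same plate, adhered 48 h. Compound added in DMSO (2.5% final), 24 h at 37 °C. MTT read at 550 nm (690 nm reference). Viability as % of DMSO-only control, mean of at least three independent experiments.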

The species named for the next test is Homo sapiens. Description: Cytotoxicity against wild type FANCD2 expressing human PD20:RV cells at 0.001 uM after 24 hrs by MTT assay. Type of test: functional, cell-based. In a few lines:
as §1

Eleven compounds from ChEMBL document CHEMBL1157849, “The influence of the aziridinyl substituent of benzimidazoles and benzimidazolequinones on toxicity towards normal and Fanconi anaemia cells” (Eur J Med Chem, 2010) can be followed below.

pIC50: −log10 of the molar value. Active and inactive are the calls of the source. The calls are words filed in the database; no cut-off is given here.

In test [1], `CO[C@@]12[C@H](COC(N)=O)C3=C(C(=O)C(C)=C(N)C3=O)N1C[C@@H]1N[C@@H]12` [MITOMYCIN] gave a pIC50 of 6.05. Same read-out and setting: then `O=C1C(N2CC2)=CC(=O)c2c1nc1n2CCCCC1`, with 6.25; and `CCn1cnc2c1C(=O)C=CC2=O`, with 6.24. `COc1ccc(OC)c2c1ncn2C[C@@H]1CN1C(c1ccccc1)(c1ccccc1)c1ccccc1` (stereo not given in full) gave a pIC50 in test [1] of 5.90.

Turning to `O=C1C=CC(=O)c2c1ncn2C[C@@H]1CN1C(c1ccccc1)(c1ccccc1)c1ccccc1` (stereo not given in full), in the test with PD20i, the outcome was Active. In test [1], this compound had a pIC50 of 6.82. On to `O=C1C(N2CC2)=CC(=O)c2c1nc1n2CCC1`, for which the outcome in the test with PD20i and in the test listed under Homo sapiens was Active. The compound further showed a pIC50 in test [1] of 6.54. `COC1=CC(=O)c2c(nc3n2CCCCC3)C1=O` showed a negative logarithm of the IC50 (pIC50) in test [1] of less than 5.82. Same read-out and setting: the figure for `COC1=CC(=O)c2c(nc3n2CCCC3)C1=O` is less than 5.82. In the case of `COC1=CC(=O)c2c(nc3n2CCC3)C1=O`, the outcome in the test on PD20i was inactive. This compound also showed a pIC50 in test [1] of 6.44.

In test [1], `O=C1C(N2CC2)=CC(=O)c2c1nc1n2CCCC1` showed a pIC50 of 5.97.

In test [1], `CCn1cnc2c(OC)ccc(OC)c21` showed a pIC50 of less than 5.00.
